Screening results (PubChem BioAssay)
Shown are actives, neighbours in structure and some others; about 0.85% of the full set was active somewhere.
CRFBP-R2 agonist = agonists of CRF-BP/CRF-R2 complex, primary screen, cell-based, HEK293, calcium dye fluorescence, uHTS; calcium dye fluorescence (FLIPR); percent of saturating CRF peptide response; activation, % at 13.2 µM; 350,000 tested, 0.46% active; AID 588473, 2011;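 active = activation of at least 50%, plus an integration ratio under a set limit after plate pattern correction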;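 also: plate controls were neutral control wells without compound for no effect and CRF at EC100 for full effect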
TRPN1 ag = zebrafish TRPN1 channel agonists, primary screen, cell-based, HEK293, calcium fluorescence; HEK293 zebrafish TRPN1-YFP, Fluo-8 calcium fluorescence; 100% = response to 87 µM carbachol; transient receptor potential cation channel N1 (TRPN1/NompC), Danio rerio; 220,000 tested, 0.18% active; activation, % at 3 µM;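 active = activation above its plate's cutoff, the mean activation of test wells on that plate plus 3 SD, cut at about 19% in these data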;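 also: 0% = DMSO alone and 100% = 87 µM carbachol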
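System: zebrafish TRPN1-YFP in HEK293 cells / Dosing: 3 µM single point / Timing: dye loading 1 h at 37 °C, then 30 min room temperature / Signal: Fluo-8 calcium fluorescence, excitation 470-495 nm, emission 515-575 nm / Read-out basis: percent activation from peak over basal fluorescence ratio, control-normalized / Control set: high carbachol 87 µM, low DMSO alone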
OXTR agonist = human OXTR agonists, primary screen, fluorescence, CHO-OTR cells, Fluo-8 calcium; Oxytocin receptor (Homo sapiens), P30559; 320,000 tested, 0.32% active; Fluo-8 calcium fluorescence; normalized: DMSO 0%, oxytocin 100%; activation, % at 3 µM;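 active = activation above the mean of all tested compounds plus 3 SD, cutoff set per screening run, cut at about 20% in these data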;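 also: peak over basal fluorescence ratio from a 100 s FLIPR kinetic read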
TRPML3 ag = human TRPML3 channel agonists, primary screen, cell-based, HEK293 TRPML3-YFP, Fluo-8 calcium fluorescence, 3 µM | Mucolipin-3 (Homo sapiens), Q8TDD5 | 100% = the carbachol control signal | activation, % at 3 µM | 220,000 tested, 0.29% active;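 active = activation above its plate's cutoff, the mean activation of the plate's test wells plus 3 SD, cut at about 12% in these data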;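 also: 0% = DMSO only wells and 100% = carbachol wells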
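Test system: TRPML3-YFP stable HEK293 cells. Doses: single point at 3 µM. Incubation: dye loading 1 h 37 °C then 30 min ambient, 125 s read. Signal: Fluo-8 calcium dye fluorescence, ex 470-495, em 515-575 nm. Measure: percent activation from peak-to-basal fluorescence ratio, scaled between DMSO and carbachol.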
OXTR potentiator = human OXTR potentiators, primary screen, fluorescence, CHO-OTR cells, Fluo-8 calcium; Fluo-8 calcium fluorescence, potentiator mode; 0% = oxytocin EC15, 100% = EC100; 320,000 tested, 0.061% active; activation, % at 3 µM;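 active = activation above that plate's cutoff, the mean activation of tested compounds plus 3 SD, cut at about 6.6% in these data, passing the limit was not always enough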;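 also: 100% uses oxytocin at 75 nM as the full agonist control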
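Material: human OTR in CHO cells. Compound: 3.0 µM, one dose. Timing: compound 6 min at room temperature before oxytocin, 100 s read. Evaluation: % activation of max/min ratio relative to oxytocin controls. Replication: single well per compound, singlicate. Signal: Fluo-8 calcium dye fluorescence.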
V1R ag counter = agonists of human V1a receptor, primary screen, counter-screen for OXTR agonist project, fluorescence, CHO-V1R cells; 320,000 tested, 0.25% active; activation, % at 3 µM; Fluo-8 calcium fluorescence, agonist mode; 0% DMSO, 100% 3 nM vasopressin; Vasopressin V1a receptor (Homo sapiens), P37288;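 active = activation above the mean activation of all tested compounds plus 3 SD, per screening run, cut at about 20% in these data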;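 also: signal is peak over basal fluorescence ratio across a 100 second FLIPR read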
Target sequence (P37288 whole entry, looked up): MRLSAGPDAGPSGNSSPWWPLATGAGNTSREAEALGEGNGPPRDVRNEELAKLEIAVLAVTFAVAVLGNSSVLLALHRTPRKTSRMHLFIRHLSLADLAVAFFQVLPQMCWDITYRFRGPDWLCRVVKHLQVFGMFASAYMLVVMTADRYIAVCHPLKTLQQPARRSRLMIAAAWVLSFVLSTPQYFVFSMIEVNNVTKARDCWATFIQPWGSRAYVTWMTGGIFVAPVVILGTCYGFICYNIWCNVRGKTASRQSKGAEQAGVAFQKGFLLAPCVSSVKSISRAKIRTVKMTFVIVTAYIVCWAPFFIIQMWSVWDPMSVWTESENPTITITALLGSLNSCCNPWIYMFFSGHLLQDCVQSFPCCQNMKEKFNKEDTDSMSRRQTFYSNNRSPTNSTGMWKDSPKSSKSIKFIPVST
* marks the source's active call; other numbers are inactive results; x = not tested or not shown.

SMILES | CRFBP-R2 agonist | TRPN1 ag | OXTR agonist | TRPML3 ag | OXTR potentiator | V1R ag counter
O=C1Cc2ccccc2Sc2ccc(O)cc21 | 92* | -1 | -1 | 3 | -10 | 4
C#CC[N+](C)(C)CCCCCCCC | 275* | 1 | 0 | 0 | -4 | 0
COc1ccc(N=Cc2sc(O)c3ccccc23)cc1 | 271* | 33* | 58* | 28* | -25 | 77*
CCN(C[C@H]1N[C@@](Cc2ccccc2)(C(=O)OC)[C@H]2C(=O)N(C)C(=O)[C@@H]12)S(=O)(=O)c1ccc(-c2ccccc2)cc1 | 0 | x | 4 | x | -9 | 2
Cc1cccc(-c2nnc(NC(=O)c3ccc(Cl)cc3)o2)c1 | 108* | 0 | 1 | 1 | -2 | 10
NC(=O)C1=C(c2ccccc2)c2ccccc2C1=O | 67* | x | x | x | x | x
COc1ccc(N(C(=O)CNC(=O)c2cccs2)C(C(=O)NCC2CCCO2)c2ccc(OC)c(OC)c2)cc1 (configuration not stated) | -2 | 0 | 0 | 0 | -5 | 0
O=C(NCc1cccc(F)c1)c1cccc2c1C(=O)c1ccc(N3CCC(Cc4ccccc4)CC3)cc1S2(=O)=O | 75* | x | 11 | x | -11 | 17
CCCCC(=O)Nc1nc(C)c(C(C)=O)s1 | 1 | 0 | 0 | 0 | 5 | 0
CCOC(=O)c1cc2ccccc2n1CCN(CC)CC | 74* | 0 | 0 | 1 | -3 | 0
CCOC(=O)NC(=O)/C(C#N)=C\Nc1sccc1C(=O)OC | 48 | 22* | 57* | 18* | -8 | 53*
CC1=CN2C(=N)/C(=C/c3ccc([N+](=O)[O-])o3)C(=O)N=C2S1 | 56* | 3 | 3 | 1 | -3 | 1
COc1cc(C(=O)NC(C)c2cccc3ccccc23)cc(OC)c1OC (configuration not stated) | -1 | x | -2 | x | 8 | -1
O=C(O)Cc1ccc2c(c1)Cc1cccnc1O2 | -1 | x | x | x | x | x
O=C(COc1ccccc1)NNC(=S)NC(=O)c1ccc(Cl)cc1Cl | 69* | 0 | 0 | 1 | -11 | -1
OCC[C@H]1C[C@@H](O)[C@H](O)[C@]2(OCCc3ccccc32)O1 | -1 | x | 1 | x | -6 | 4
CC1=Nc2ccccc2/C1=C/c1sc(=S)n(-c2cccc(C(=O)O)c2)c1O | 47 | 20* | x | 18* | x | x
COc1ccc(-n2c(O)c(/C=C3\C=Nc4ccccc43)c(=O)[nH]c2=O)cc1 | 76* | x | x | x | x | x
O=C(NCc1ccco1)c1cccc2c1C(=O)c1ccc(/C=C/c3ccccc3)cc1S2(=O)=O | 2 | x | 3 | x | -2 | 3
COc1ccc(NC(=O)C2CC(=O)N(Cc3ccco3)C2)cc1Cl (configuration not stated) | -1 | x | 0 | x | -2 | 0
COc1ccc(C(=O)NNC(=S)NC(=O)c2ccc(OC)cc2)cc1 | 51* | x | 43* | x | -27 | 28*
O=C(O)c1cccc(-c2ccc(/C=N/Nc3ccc([N+](=O)[O-])cc3)o2)c1 | 166* | 24* | 26* | 11 | -9 | 34*
Cc1ccc(-c2nn(-c3ccccc3)cc2C(=O)NCCCN2CCOCC2)cc1 | 3 | x | 1 | x | -10 | 1
CNC(=O)NC(=O)COc1c(F)c(F)cc(F)c1F | 0 | 1 | 1 | 1 | -3 | 0
CCCCOc1ccc(-c2nnn(CC(=O)Nc3ncc(CC(=O)OCC)s3)n2)cc1 | 12 | 2 | 33* | 0 | -19 | 27*
SMILES | CRFBP-R2 agonist | TRPN1 ag | OXTR agonist | TRPML3 ag | OXTR potentiator | V1R ag counter
Nc1c(C=C2C=CC(=O)C=C2)c(=O)nc2sc(CC(=O)N3CCOCC3)nn12 | 0 | x | 0 | x | -3 | 1
Cc1ccc(-n2cc(C(=O)c3cc(Cl)ccc3O)cc(C#N)c2=O)cc1 | 12 | 4 | 9 | 3 | -14 | 11
COc1cc(/C=C/C(=O)NC(=O)c2ccccc2O)ccc1O | 0 | x | -1 | x | 6 | 1
CC(=O)N1CCN(c2ccc(NC(=O)c3ccc(Cl)c([N+](=O)[O-])c3)cc2)CC1 | -1 | x | 1 | x | -11 | 8
O=C(NCCc1ccc(F)cc1)c1cccc2c1C(=O)c1ccc(N3CCC(Cc4ccccc4)CC3)cc1S2(=O)=O | 174* | x | 30* | x | -10 | 27*
Cc1ccccc1-n1c(O)c(/C=C/C=Nc2ccccc2)c(=O)[nH]c1=O | 81* | 13 | 47* | 9 | -15 | 30*
Cc1cccc(C(=O)NNC(=S)NC(=O)c2cccs2)c1 | 154* | x | 65* | x | -19 | 63*
CCCCCCc1cc2cc(C(=O)Nc3ccccc3OC)c(=O)oc2cc1O | 102* | 2 | -1 | 1 | -4 | 1
O=C(CCCCl)Oc1ccc2cc(-c3ccc4ccccc4n3)c(=O)oc2c1 | 106* | 2 | 2 | 1 | -11 | 3
Cc1ccc2nc(/C(C#N)=C/c3ccc(-c4ccccc4C(=O)O)o3)[nH]c2c1 | 65* | x | 39* | x | -23 | 27*
Cc1ccc2cc(CNC[C@H]3O[C@@H](n4cc(C)c(=O)[nH]c4=O)C[C@@H]3O)c(N3CCOCC3)nc2c1 | -2 | x | x | x | x | x
O=C(Nc1ccc(C(=O)O)cc1)/C(=C\c1ccc2c(c1)OCO2)NC(=O)c1ccccc1Cl | -1 | x | x | x | x | x
CCOc1ccc(CCNC(=O)CCCn2c(=O)c3cccn3c3cccnc32)cc1OCC | -4 | x | -1 | x | 5 | -1
C/C(=N\Nc1nc(C)cc(-c2ccccc2)n1)c1cccc(N)c1 | -1 | x | -2 | x | -1 | -2
COc1ccccc1C(=O)NNC(=S)NC(=O)c1cccs1 | x | x | 30* | x | -17 | 51*
O=[N+]([O-])c1ccc(N/N=C/c2c[nH]c3ccccc23)cc1 | 180* | 10 | 25* | 9 | -21 | 24*
COC(=O)C(/C=N/OCc1ccc([N+](=O)[O-])cc1)NC(=O)c1cccc(Cl)c1 (configuration not stated) | 12 | 20* | 32* | 9 | -20 | 38*
O=Cc1ccc(-c2ccccc2C(=O)O)o1 | -2 | 1 | 0 | 1 | -1 | 0
